Assay results reported in ChEMBL document CHEMBL4371099, “Bifunctional Duocarmycin Analogues as Inhibitors of Protein Tyrosine Kinases” (J Nat Prod, 2019).
Activity calls are given as the source filed them. The rule behind the calls is not given here.

Experiments:
[1] = biological target: T1, Vascular endothelial growth factor receptor 1 (Homo sapiens, UniProt P17948); test: Inhibition of recombinant human N-terminal GST-tagged VEGFR1 (K784 to I1338 residues) expressed in sf9 cells using Poly(Glu,Tyr) 4:1 as substrate after 60 mins in presence of [gamma33P]-ATP by scintillation counting method
Outline: (§1)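 Radiometric 33PanQinase assay using recombinant human kinases from Sf9 or E. coli, purified by affinity chromatography. ATP at the apparent Km, plus [γ-33P]-ATP. Compound tested at 1−10 000 nM, 1% DMSO. Incubated 60 min at 30 °C, stopped with 2% H3PO4, 33Pi incorporation counted by scintillation.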

[2] = Selectivity index, ratio of IC50 for human PBMC to IC50 for human A549 cells; assay type: toxicity; details: PBMC versus A549 cells, read-out: Ratio IC50
Outline: (§2)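 Selectivity index calculated as MTT IC50 in PBMC divided by MTT IC50 in the cancer line. Both values come from the 24 h MTT viability assay.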

ADR5000 cell line [3] = test: Cytotoxicity against human CEM/ADR5000 cells assessed as reduction in cell viability after 24 hrs by MTT assay; assay type: functional, cell-based; details: ADR5000, 24 h
Outline: (§3)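 Cancer lines or PBMC from healthy human donors seeded in 96-well plates. Exposed to various compound concentrations for 24 h at 37 °C, 5% CO2. MTT solution (5 mg/mL) then added and incubated 2 h more. IC50 obtained by nonlinear regression. Mean ± SD of three independent experiments.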

[4] = biological target: T2, Vascular endothelial growth factor receptor 3 (Homo sapiens, UniProt P35916); test: Inhibition of recombinant human N-terminal GST/His6-tagged VEGFR3 (N799 to R1298 residues) expressed in sf9 cells using Poly(Glu,Tyr) 4:1 as substrate after 60 mins in presence of [gamma33P]-ATP by scintillation counting method; outline: as §1
CCRF-CEM [5] = test: Cell cycle arrest in human CCRF-CEM cells assessed as accumulation at sub-G1 phase after 24 hrs by propidium iodide staining based FACS analysis; assay type: functional
Outline: (§4)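 Cells (1 × 10^6) seeded, incubated overnight, then exposed 24 h at 37 °C and 5% CO2 to increasing concentrations of compound (100 nM axitinib as VEGFR-2 control). Fixed in cold 70% ethanol, stained with propidium iodide for 30 min. DNA content read by flow cytometry, 10,000 gated events per sample. Sub-G1 fraction taken as apoptosis. Three independent experiments.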

[6] = biological target: T3, Mast/stem cell growth factor receptor Kit (Homo sapiens, UniProt P10721); test: Inhibition of recombinant human N-terminal GST/His6-tagged c-KIT (T544 to V976 residues) expressed in sf9 cells assessed as equivalents of test compound required to show 50% inhibition using Poly(Glu,Tyr) 4:1 as substrate after 60 mins in presence of [gamma33P]-ATP by scintillation counting method; outline: as §1
[7] = Selectivity index, ratio of IC50 for human PBMC to IC50 for human CEM/ADR5000 cells; assay type: toxicity; details: PBMC versus CEM/ADR5000 cells, read-out: Ratio IC50; outline: as §2
ADR5000 cell line [8] = test: Cell cycle arrest in human CEM/ADR5000 cells assessed as accumulation at sub-G1 phase after 24 hrs by propidium iodide staining based FACS analysis; assay type: functional; outline: as §4
MIA PaCa-2 [9] = test: Cytotoxicity against human MIAPaCa2 cells assessed as reduction in cell viability after 24 hrs by MTT assay; assay type: functional, cell-based; details: MIA PaCa-2, 24 h; outline: as §3
[10] = biological target: T1, Vascular endothelial growth factor receptor 1; test: Inhibition of recombinant human N-terminal GST-tagged VEGFR1 (K784 to I1338 residues) expressed in sf9 cells assessed as equivalents of test compound required to show 50% inhibition using Poly(Glu,Tyr) 4:1 as substrate after 60 mins in presence of [gamma33P]-ATP by scintillation counting method; outline: as §1
A549 [11] = test: Cytotoxicity against human A549 cells assessed as reduction in cell viability after 24 hrs by MTT assay; assay type: functional, cell-based; details: A549, 24 h; outline: as §3
[12] = biological target: T4, Tyrosine-protein kinase ABL2 (Homo sapiens, UniProt P42684); test: Inhibition of recombinant human N-terminal GST/His6-tagged ABL2 (M1 to P650 residues) expressed in sf9 cells using Poly(Glu,Tyr) 4:1 as substrate after 60 mins in presence of [gamma33P]-ATP by scintillation counting method; outline: as §1
Jurkat [13] = test: Cytotoxicity against human Jurkat cells assessed as reduction in cell viability after 24 hrs by MTT assay; assay type: functional, cell-based; outline: as §3
[14] = Selectivity index, ratio of IC50 for human PBMC to IC50 for human Jurkat cells; assay type: toxicity; details: PBMC versus Jurkat cells, read-out: Ratio IC50; outline: as §2
[15] = biological target: T4, Tyrosine-protein kinase ABL2; test: Inhibition of recombinant human N-terminal GST/His6-tagged ABL2 (M1 to P650 residues) expressed in sf9 cells assessed as equivalents of test compound required to show 50% inhibition using Poly(Glu,Tyr) 4:1 as substrate after 60 mins in presence of [gamma33P]-ATP by scintillation counting method; outline: as §1
[16] = biological target: T5, Vascular endothelial growth factor receptor 2 (Homo sapiens, UniProt P35968); test: Inhibition of recombinant human N-terminal GST-tagged VEGFR2 (D807 to V1356 residues) expressed in sf9 cells using Poly(Glu,Tyr) 4:1 as substrate after 60 mins in presence of [gamma33P]-ATP by scintillation counting method; outline: as §1
PBMC = test: Cytotoxicity against human PBMC assessed as reduction in cell viability after 24 hrs by MTT assay; assay type: cell-based; outline: as §3
[17] = Selectivity index, ratio of IC50 for human PBMC to IC50 for human MIAPaCa2 cells; assay type: toxicity; details: PBMC versus MIAPaCa2 cells, read-out: Ratio IC50; outline: as §2
[18] = biological target: T2, Vascular endothelial growth factor receptor 3; test: Inhibition of recombinant human N-terminal GST/His6-tagged VEGFR3 (N799 to R1298 residues) expressed in sf9 cells assessed as equivalents of test compound required to show 50% inhibition using Poly(Glu,Tyr) 4:1 as substrate after 60 mins in presence of [gamma33P]-ATP by scintillation counting method; outline: as §1
[19] = biological target: T5, Vascular endothelial growth factor receptor 2; test: Inhibition of recombinant human N-terminal GST-tagged VEGFR2 (D807 to V1356 residues) expressed in sf9 cells assessed as equivalents of test compound required to show 50% inhibition using Poly(Glu,Tyr) 4:1 as substrate after 60 mins in presence of [gamma33P]-ATP by scintillation counting method; outline: as §1
MIA PaCa-2 [20] = test: Cell cycle arrest in human MIAPaCa2 cells assessed as accumulation at sub-G1 phase after 24 hrs by propidium iodide staining based FACS analysis; assay type: functional; outline: as §4
Jurkat [21] = test: Cell cycle arrest in human Jurkat cells assessed as accumulation at sub-G1 phase after 24 hrs by propidium iodide staining based FACS analysis; assay type: functional; outline: as §4
[22] = biological target: T3, Mast/stem cell growth factor receptor Kit; test: Inhibition of recombinant human N-terminal GST/His6-tagged c-KIT (T544 to V976 residues) expressed in sf9 cells using Poly(Glu,Tyr) 4:1 as substrate after 60 mins in presence of [gamma33P]-ATP by scintillation counting method; outline: as §1
A549 [23] = test: Cell cycle arrest in human A549 cells assessed as accumulation at sub-G1 phase after 24 hrs by propidium iodide staining based FACS analysis; assay type: functional; outline: as §4
[24] = Selectivity index, ratio of IC50 for human PBMC to IC50 for human CCRF-CEM cells; assay type: toxicity; details: PBMC versus CCRF-CEM cells, read-out: Ratio IC50; outline: as §2
CCRF-CEM [25] = test: Cytotoxicity against human CCRF-CEM cells assessed as reduction in cell viability after 24 hrs by MTT assay; assay type: functional, cell-based; outline: as §3
MIA PaCa-2 [26] = test: Cell cycle arrest in human MIAPaCa2 cells assessed as accumulation at S phase at 1 nM after 24 hrs by propidium iodide staining based FACS analysis; assay type: functional; outline: as §4
MIA PaCa-2 [27] = test: Cell cycle arrest in human MIAPaCa2 cells at 1 to 1000 nM after 24 hrs by propidium iodide staining based FACS analysis; assay type: functional; outline: as §4
[28] = Cytotoxicity against human PBMC assessed as cell viability at 80 uM after 24 hrs by MTT assay relative to control; assay type: cell-based; details: read-out: Activity; outline: as §3
Jurkat [29] = test: Cell cycle arrest in human Jurkat cells at 100 nM after 24 hrs by propidium iodide staining based FACS analysis; assay type: functional
Outline: (§5)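 Cells (1 × 10^6) seeded in 12-well plates and held overnight, then exposed to increasing concentrations of test compound or 100 nM axitinib (VEGFR-2 inhibition control) for 24 h at 37 °C, 5% CO2. Fixed in cold 70% ethanol, stained with propidium iodide for 30 min, DNA content read by flow cytometry on 10,000 gated events; three independent experiments, means ± SD.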

CCRF-CEM [30] = test: Cell cycle arrest in human CCRF-CEM cells at 100 nM after 24 hrs by propidium iodide staining based FACS analysis; assay type: functional; outline: as §5
A549 [31] = test: Cell cycle arrest in human A549 cells at 100 nM after 24 hrs by propidium iodide staining based FACS analysis; assay type: functional; outline: as §5
ADR5000 cell line [32] = test: Cell cycle arrest in human CEM/ADR5000 cells at 100 nM after 24 hrs by propidium iodide staining based FACS analysis; assay type: functional; outline: as §5
MIA PaCa-2 [33] = test: Cell cycle arrest in human MIAPaCa2 cells at 100 nM after 24 hrs by propidium iodide staining based FACS analysis; assay type: functional; outline: as §5

T2 sequence (P35916 whole entry, the tested form may be a part): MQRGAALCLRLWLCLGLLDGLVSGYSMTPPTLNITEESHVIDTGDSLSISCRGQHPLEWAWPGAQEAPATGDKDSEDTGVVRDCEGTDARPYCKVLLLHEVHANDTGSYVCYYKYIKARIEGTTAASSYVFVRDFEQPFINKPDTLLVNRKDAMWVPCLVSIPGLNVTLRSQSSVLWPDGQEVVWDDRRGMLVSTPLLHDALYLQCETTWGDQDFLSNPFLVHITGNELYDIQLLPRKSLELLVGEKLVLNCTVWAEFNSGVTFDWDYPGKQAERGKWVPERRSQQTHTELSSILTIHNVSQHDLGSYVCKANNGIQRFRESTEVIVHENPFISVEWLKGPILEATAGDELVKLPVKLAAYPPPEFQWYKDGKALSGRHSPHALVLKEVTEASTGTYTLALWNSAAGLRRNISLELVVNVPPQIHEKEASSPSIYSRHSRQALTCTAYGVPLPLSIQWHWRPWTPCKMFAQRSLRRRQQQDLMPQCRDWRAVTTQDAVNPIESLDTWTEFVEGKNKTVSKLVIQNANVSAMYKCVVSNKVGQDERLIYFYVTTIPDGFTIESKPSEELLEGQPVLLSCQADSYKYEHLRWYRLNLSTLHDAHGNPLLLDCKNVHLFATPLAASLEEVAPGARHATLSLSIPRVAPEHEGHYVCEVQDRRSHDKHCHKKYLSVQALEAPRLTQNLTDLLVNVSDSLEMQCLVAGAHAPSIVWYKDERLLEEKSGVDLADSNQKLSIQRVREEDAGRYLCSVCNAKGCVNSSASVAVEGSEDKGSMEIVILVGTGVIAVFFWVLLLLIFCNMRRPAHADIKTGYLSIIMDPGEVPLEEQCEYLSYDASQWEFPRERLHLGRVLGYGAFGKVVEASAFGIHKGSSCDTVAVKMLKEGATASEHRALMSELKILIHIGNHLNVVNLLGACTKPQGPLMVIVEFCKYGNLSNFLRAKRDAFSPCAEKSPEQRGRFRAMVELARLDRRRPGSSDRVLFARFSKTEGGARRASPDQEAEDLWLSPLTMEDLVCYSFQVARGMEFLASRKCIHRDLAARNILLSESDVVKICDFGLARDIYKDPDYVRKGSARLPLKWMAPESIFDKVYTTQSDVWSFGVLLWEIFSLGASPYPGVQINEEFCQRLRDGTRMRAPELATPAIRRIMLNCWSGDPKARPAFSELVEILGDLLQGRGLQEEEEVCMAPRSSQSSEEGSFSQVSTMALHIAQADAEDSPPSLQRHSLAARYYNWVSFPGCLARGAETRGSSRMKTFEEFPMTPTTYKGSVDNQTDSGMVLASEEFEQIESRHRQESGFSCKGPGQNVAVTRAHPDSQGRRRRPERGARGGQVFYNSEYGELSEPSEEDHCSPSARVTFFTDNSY
T1 sequence (P17948 whole entry, the tested form may be a part): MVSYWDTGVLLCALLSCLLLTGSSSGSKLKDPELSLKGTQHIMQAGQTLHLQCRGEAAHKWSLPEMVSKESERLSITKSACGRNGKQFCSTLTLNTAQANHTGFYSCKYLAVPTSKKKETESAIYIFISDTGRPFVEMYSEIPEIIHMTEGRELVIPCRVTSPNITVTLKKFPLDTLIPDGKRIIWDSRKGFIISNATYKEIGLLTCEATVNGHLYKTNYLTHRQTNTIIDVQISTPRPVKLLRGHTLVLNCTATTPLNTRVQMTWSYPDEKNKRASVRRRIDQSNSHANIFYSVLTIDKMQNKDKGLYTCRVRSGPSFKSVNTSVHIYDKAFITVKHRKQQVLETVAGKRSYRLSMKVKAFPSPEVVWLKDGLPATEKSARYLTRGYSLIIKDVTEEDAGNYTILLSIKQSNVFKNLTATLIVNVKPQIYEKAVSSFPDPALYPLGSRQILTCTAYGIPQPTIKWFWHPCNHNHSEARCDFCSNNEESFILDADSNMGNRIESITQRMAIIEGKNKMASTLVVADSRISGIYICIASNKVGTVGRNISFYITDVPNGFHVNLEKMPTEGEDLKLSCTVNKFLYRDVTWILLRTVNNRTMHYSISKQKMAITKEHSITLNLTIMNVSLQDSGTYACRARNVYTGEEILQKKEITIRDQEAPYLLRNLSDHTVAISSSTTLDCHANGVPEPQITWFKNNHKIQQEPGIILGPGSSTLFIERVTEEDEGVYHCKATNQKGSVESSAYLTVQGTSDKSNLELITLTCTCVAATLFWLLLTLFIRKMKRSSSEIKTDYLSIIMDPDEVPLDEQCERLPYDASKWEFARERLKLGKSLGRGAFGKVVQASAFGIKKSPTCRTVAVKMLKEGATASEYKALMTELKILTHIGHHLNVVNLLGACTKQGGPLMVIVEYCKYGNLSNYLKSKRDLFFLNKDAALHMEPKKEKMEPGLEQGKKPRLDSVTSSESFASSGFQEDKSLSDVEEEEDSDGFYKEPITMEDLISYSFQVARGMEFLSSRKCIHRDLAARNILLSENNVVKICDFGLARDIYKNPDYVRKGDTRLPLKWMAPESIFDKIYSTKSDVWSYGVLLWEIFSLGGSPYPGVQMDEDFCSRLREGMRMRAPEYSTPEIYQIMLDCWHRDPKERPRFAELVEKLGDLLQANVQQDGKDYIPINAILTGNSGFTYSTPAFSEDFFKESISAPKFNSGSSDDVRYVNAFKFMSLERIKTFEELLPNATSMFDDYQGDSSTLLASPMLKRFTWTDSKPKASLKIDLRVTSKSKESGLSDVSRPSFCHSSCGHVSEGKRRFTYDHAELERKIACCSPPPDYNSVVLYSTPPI
T5 sequence (P35968 whole entry, the tested form may be a part): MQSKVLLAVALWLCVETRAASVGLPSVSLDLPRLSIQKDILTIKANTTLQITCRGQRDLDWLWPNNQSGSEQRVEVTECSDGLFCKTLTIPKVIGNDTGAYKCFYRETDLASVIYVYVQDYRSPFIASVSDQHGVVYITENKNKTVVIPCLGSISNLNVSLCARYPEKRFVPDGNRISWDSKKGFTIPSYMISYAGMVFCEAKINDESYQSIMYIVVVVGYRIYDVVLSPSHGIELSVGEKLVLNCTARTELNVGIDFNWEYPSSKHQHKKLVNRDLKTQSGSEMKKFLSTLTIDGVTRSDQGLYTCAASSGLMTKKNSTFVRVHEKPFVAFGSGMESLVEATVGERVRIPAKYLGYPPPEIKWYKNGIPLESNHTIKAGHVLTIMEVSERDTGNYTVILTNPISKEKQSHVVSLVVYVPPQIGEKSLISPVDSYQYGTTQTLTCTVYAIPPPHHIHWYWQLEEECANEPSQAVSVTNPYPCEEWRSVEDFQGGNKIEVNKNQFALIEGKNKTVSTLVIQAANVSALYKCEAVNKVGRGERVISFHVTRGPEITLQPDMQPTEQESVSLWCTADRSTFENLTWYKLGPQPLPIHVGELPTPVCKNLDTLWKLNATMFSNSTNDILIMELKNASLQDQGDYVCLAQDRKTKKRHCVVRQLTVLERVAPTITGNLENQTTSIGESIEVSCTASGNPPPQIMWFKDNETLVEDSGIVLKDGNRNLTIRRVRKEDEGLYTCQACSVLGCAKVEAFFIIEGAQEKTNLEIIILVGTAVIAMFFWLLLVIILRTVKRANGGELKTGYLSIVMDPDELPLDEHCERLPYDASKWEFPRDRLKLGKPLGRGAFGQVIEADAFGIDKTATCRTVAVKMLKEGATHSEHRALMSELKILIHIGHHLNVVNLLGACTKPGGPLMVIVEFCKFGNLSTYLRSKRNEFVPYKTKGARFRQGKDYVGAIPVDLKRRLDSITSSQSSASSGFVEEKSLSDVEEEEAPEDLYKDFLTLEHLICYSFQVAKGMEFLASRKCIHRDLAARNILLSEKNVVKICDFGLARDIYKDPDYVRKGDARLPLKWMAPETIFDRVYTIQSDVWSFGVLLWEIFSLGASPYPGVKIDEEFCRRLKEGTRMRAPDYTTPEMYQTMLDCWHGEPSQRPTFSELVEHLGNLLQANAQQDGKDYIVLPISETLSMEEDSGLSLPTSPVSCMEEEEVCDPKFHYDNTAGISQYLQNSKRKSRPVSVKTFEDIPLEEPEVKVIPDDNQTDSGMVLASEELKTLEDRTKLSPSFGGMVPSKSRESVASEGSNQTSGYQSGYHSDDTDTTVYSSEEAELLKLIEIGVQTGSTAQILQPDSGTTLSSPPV
T3 sequence (P10721 whole entry, the tested form may be a part): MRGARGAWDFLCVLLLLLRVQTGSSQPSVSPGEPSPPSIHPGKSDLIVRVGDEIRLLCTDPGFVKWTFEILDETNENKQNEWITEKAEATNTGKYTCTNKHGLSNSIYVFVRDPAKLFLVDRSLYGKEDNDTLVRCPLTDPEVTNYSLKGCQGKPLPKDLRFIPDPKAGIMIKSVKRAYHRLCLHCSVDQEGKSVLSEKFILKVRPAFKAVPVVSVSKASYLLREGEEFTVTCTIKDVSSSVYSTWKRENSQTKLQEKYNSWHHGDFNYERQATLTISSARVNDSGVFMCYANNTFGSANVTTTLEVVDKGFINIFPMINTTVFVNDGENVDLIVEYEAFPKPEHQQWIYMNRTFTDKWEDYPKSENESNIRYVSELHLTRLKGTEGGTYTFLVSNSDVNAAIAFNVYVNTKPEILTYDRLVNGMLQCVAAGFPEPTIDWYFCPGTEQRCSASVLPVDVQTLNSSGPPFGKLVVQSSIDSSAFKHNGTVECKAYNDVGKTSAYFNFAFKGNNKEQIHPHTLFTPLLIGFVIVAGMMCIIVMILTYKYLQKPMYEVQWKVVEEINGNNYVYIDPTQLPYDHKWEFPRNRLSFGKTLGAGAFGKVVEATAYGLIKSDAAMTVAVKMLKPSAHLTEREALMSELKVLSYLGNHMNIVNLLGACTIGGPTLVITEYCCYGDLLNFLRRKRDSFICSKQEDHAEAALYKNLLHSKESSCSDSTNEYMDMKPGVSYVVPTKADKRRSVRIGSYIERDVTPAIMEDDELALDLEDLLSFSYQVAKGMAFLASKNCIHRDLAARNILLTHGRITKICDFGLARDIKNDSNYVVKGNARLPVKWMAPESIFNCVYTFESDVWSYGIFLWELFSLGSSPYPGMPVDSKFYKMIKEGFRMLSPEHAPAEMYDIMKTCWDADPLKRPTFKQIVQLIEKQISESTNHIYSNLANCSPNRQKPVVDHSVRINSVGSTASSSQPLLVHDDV

SMILES	IC50 [1]	selectivity ratio [2]	IC50 (ADR5000 cell line [3])	IC50 [4]	Activity [6]	IC50 (MIA PaCa-2 [9])	Activity [10]	IC50 (A549 [11])	IC50 [12]	IC50 (Jurkat [13])	selectivity ratio [14]	Activity [15]	IC50 [16]	IC50 (PBMC)	Activity [19]	IC50 [22]	selectivity ratio [24]	IC50 (CCRF-CEM [25])	further results
O=C(CCCC(=O)N1C[C@@H](CCl)c2c1cc(O)c1ccccc21)N1C[C@@H](CCl)c2c1cc(O)c1ccccc21	1270 nM	741	6.9 nM	4200 nM	233 equiv	14.1 nM	283 equiv	2.7 nM	685 nM	1.4 nM	1430	457 equiv	530 nM	2000 nM	230 equiv	3000 nM	2220	0.9 nM	inhibition [1]: Dose-dependent effect; inhibition [4]: Dose-dependent effect; Activity (CCRF-CEM [5]): Dose-dependent effect; selectivity ratio [7]: 290; Activity (ADR5000 cell line [8]): Dose-dependent effect; inhibition [12]: Dose-dependent effect; inhibition [16]: Dose-dependent effect; selectivity ratio [17]: 142; Activity [18]: 894 equiv; Activity (MIA PaCa-2 [20]): Dose-dependent effect; Activity (Jurkat [21]): Dose-dependent effect; inhibition [22]: Dose-dependent effect; Activity (A549 [23]): Dose-dependent effect; Activity (MIA PaCa-2 [26]): Active
C[C@@H]1CN(C(=O)CCCC(=O)N2C[C@@H](C)c3c2cc(O)c2ccccc32)c2cc(O)c3ccccc3c21	2100 nM	> 120	> 10000 nM	> 10000 nM	643 equiv	> 10000 nM	511 equiv	663 nM	540 nM	660 nM	> 121	360 equiv	330 nM	> 80000 nM	143 equiv	8300 nM	> 439	182 nM	Activity (MIA PaCa-2 [27]): inactive; viability at 24 h, 80 µM [28]: 80%
CNC(=O)c1ccccc1Sc1ccc2c(/C=C/c3ccccn3)n[nH]c2c1																			Activity (Jurkat [29]): Active; Activity (CCRF-CEM [30]): Active; Activity (A549 [31]): Active; Activity (ADR5000 cell line [32]): Active; Activity (MIA PaCa-2 [33]): Active
